# Measured values published in ChEMBL document CHEMBL4725350, “2-Oxaadamant-1-yl Ureas as Soluble Epoxide Hydrolase Inhibitors: In Vivo Evaluation in a Murine Model of Acute Pancreatitis” (J Med Chem, 2020).
# Activity calls are given as the source filed them. The rule behind the calls is not given here.
# How the values were obtained:
# [1] = tested on: AR-42J cell line; test: Protection against cerulein-induced pancreatic damage in rat AR42J cells assessed as reduction in CHOP mRNA level at 60 uM preincubated for 1 hr followed by cerulein addition and measured after 8 hrs by Trisure-reagent based RT-PCR analysis; format: functional, cell-based; conditions: time 9.0 hrs
# Method in brief: (§1)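 Rat pancreatic acinar AR42J cells are exposed to 10 nM cerulein with or without inhibitor co-incubation at 60 μM. IL-6, TNF-α, CHOP and TRB3 mRNA levels are measured and compared with control and cerulein-only cells. Mean ± SEM, n = 5 per group.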
# [2] = biological target: Voltage-gated inwardly rectifying potassium channel KCNH2 (Homo sapiens, UniProt Q12809); test: Inhibition of human ERG at 10 uM
# Chain of Voltage-gated inwardly rectifying potassium channel KCNH2 (Q12809 whole entry): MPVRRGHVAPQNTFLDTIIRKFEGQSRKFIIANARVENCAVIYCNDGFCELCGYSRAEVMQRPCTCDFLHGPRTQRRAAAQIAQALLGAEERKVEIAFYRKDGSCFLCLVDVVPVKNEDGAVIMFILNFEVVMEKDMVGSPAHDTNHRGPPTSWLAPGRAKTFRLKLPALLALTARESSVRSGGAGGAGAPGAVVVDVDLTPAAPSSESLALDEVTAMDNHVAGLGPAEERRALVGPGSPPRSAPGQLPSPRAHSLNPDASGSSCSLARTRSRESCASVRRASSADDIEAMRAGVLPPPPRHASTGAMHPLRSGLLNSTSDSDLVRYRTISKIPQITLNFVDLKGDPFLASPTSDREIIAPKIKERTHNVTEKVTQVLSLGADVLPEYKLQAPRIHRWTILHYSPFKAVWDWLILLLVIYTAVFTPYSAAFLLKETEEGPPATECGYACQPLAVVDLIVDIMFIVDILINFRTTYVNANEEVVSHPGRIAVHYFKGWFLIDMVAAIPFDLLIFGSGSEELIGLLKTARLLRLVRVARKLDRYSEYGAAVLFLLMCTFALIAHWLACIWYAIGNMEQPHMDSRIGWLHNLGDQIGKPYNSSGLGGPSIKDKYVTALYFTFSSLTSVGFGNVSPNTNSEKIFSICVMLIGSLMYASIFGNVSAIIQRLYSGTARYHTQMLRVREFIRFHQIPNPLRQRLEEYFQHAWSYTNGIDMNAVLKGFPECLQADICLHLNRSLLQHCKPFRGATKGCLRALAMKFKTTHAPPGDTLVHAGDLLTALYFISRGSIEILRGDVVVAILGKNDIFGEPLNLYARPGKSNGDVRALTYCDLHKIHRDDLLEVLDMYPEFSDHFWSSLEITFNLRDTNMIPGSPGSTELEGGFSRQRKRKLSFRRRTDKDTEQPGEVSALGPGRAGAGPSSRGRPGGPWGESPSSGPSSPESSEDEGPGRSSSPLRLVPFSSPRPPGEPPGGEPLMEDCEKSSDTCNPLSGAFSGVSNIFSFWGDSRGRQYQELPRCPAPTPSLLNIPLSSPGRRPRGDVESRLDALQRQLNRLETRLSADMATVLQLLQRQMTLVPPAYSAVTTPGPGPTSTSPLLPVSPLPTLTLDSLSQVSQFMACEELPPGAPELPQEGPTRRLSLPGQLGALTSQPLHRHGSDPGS
# [3] = tested on: THLE-2; test: Cytotoxicity against human THLE-2 cells assessed as reduction in cell viability measured after 72 hrs by ATPlite assay; format: cell-based; conditions: thle-2, 72 h, read-out: LC50 (the source's name)
# Method in brief: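 THLE-2 cells were grown in BEGM with 0.7 μg/mL phosphoethanolamine, 0.5 ng/mL EGF and 10% FBS, plated at 10,000 cells/well and left to adhere for 24 h. Cells were exposed to 0–100 μM final (1% DMSO) for 72 h at 37 °C, 5% CO2.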
# [4] = biological target: T1, Bifunctional epoxide hydrolase 2 (Rattus norvegicus, UniProt P80299); test: Inhibition of recombinant rat soluble epoxide hydrolase using CMNPC as substrate preincubated for 5 mins followed by substrate addition and measured at 30 secs interval for 10 mins by fluorescence assay
# T1 sequence (P80299 whole entry): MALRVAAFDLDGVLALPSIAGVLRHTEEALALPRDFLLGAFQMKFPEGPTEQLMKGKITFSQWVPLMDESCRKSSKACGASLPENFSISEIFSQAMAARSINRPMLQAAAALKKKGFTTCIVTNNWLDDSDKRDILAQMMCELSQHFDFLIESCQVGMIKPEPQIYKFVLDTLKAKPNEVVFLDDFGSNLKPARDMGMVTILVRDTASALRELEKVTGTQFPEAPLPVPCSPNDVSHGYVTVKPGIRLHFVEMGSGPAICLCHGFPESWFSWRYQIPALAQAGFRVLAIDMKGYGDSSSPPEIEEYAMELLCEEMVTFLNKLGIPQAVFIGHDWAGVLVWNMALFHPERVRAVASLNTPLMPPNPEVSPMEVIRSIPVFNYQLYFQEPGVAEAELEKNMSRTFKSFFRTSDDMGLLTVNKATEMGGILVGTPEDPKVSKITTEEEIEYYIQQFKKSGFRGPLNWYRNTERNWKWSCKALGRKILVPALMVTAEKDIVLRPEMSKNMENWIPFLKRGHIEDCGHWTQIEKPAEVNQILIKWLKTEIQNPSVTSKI
# Method in brief: (§2)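 Purified recombinant enzyme was preincubated with inhibitor (0.4–100,000 nM final) for 5 min at 30 °C in 100 mM sodium phosphate, pH 7.4, with 0.1 mg/mL BSA and 1% DMSO. CMNPC was added at 5 μM final. 6-Methoxynaphthaldehyde fluorescence (ex 330/em 465 nm) was read every 30 s for 10 min. IC50 values are averages of three replicates.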
# [5] = Stability in human liver microsomes assessed as parent compound remaining measured after 60 mins in presence of NADPH by LC-MS/MS analysis; format: ADME, Microsome; conditions: read-out: Stabilty
# Method in brief: (§3)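 Compound is incubated at 37 °C with human, mouse or rat liver microsomes in 50 mM phosphate buffer pH 7.4. […] Samples at 0–60 min are quenched into acetonitrile; percent parent remaining at 60 min is reported. Testosterone is the positive control.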
# [6] = tested on: AR-42J cell line; test: Protection against cerulein-induced pancreatic damage in rat AR42J cells assessed as reduction in TRB3 mRNA level at 60 uM preincubated for 1 hr followed by cerulein addition and measured after 8 hrs by Trisure-reagent based RT-PCR analysis; format: functional, cell-based; conditions: time 9.0 hrs; method in brief: as §1
# [7] = physchem; conditions: 1% DMSO/99% PBS buffer solution
# [8] = tested on: Mus musculus; test: Protection against cerulein-induced acute pancreatitis in C57BL/6J mouse assessed as reduction in IL-1beta mRNA level at 30 mg/kg administered 24 hrs post-cerulein addition and measured after 24 hrs by Trisure-reagent based RT-PCR analysis; format: functional, organism-based
# Method in brief: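 Post-induction (treatment) protocol in C57BL/6J mice. Acute pancreatitis is induced by several cerulein administrations, followed by ip sEH inhibitor at 3 or 30 mg/kg. Pancreatic mRNA of TNF-α, IL-1β, MCP-1 and ATF3 is quantified against control and cerulein-only groups. Mean ± SEM, n = 5 per group.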
# [9] = Stability in mouse liver microsomes assessed as parent compound remaining measured after 60 mins in presence of NADPH by LC-MS/MS analysis; format: ADME, Microsome; conditions: read-out: Stabilty; method in brief: as §3
# [10] = Stability in rat liver microsomes assessed as parent compound remaining measured after 60 mins in presence of NADPH by LC-MS/MS analysis; format: ADME, Microsome; conditions: read-out: Stabilty; method in brief: as §3
# [11] = tested on: AR-42J cell line; test: Protection against cerulein-induced pancreatic damage in rat AR42J cells assessed as reduction in TNF-alpha mRNA level at 60 uM preincubated for 1 hr followed by cerulein addition and measured after 8 hrs by Trisure-reagent based RT-PCR analysis; format: functional, cell-based; conditions: time 9.0 hrs; method in brief: as §1
# [12] = Cytotoxicity against human PBMC assessed as reduction in cell viability measured after 72 hrs by ATPlite assay; conditions: read-out: LC50 (the source's name)
# [13] = biological target: T2, Bifunctional epoxide hydrolase 2 (Mus musculus, UniProt P34914); test: Inhibition of recombinant mouse soluble epoxide hydrolase using CMNPC as substrate preincubated for 5 mins followed by substrate addition and measured at 30 secs interval for 10 mins by fluorescence assay; method in brief: as §2
# T2 sequence (P34914 whole entry): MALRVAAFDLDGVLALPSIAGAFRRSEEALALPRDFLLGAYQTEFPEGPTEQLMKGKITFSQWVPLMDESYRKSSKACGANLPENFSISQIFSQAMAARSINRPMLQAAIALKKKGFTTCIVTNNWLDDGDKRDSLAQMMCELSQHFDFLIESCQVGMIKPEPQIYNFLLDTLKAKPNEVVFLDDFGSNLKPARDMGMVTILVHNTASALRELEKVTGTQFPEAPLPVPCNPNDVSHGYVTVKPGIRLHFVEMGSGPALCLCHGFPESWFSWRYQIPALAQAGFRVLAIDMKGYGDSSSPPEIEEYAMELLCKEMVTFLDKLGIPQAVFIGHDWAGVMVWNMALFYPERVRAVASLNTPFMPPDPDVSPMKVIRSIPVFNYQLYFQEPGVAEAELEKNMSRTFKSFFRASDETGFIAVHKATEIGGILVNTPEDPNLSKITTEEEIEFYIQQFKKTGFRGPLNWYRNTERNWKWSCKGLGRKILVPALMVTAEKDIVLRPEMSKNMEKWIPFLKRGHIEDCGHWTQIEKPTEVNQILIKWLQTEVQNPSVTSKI
# [14] = tested on: AR-42J cell line; test: Protection against cerulein-induced pancreatic damage in rat AR42J cells assessed as reduction in IL-6 mRNA level at 60 uM preincubated for 1 hr followed by cerulein addition and measured after 8 hrs by Trisure-reagent based RT-PCR analysis; format: functional, cell-based; conditions: time 9.0 hrs; method in brief: as §1
# [15] = organism: Homo sapiens; test: Selectivity ratio of inhibition of recombinant human CYP3A4 to IC50 for inhibition of recombinant human soluble epoxide hydrolase using 7-BFC as substrate
# [16] = organism: Homo sapiens; test: Selectivity ratio of inhibition of recombinant human CYP2C9 to IC50 for inhibition of recombinant human soluble epoxide hydrolase
Compound,Activity [1],inhibition (INH) [2],CC50 [3] [µM],IC50 [4] [nM],remaining at 1 h [5] [%],Activity [6],solubility kinetic at 2 h [7] [µM],Activity [8],remaining at 1 h [9] [%],remaining at 1 h [10] [%],Activity [11],CC50 [12] [µM],IC50 [13] [nM],Activity [14],Selectivity ratio [15],Selectivity ratio [16]
CC(C)S(=O)(=O)N1CCC(NC(=O)NC23CC4CC(CC(C4)O2)C3)CC1,Active,Not Active,> 100,1.9,72.7,Active,34,Active,63.9,63.9,Active,> 20,79.1,Active,,
CC(=O)N1CCC(NC(=O)NC23CC4CC(CC(C4)O2)C3)CC1,Active,Not Active,> 100,3.3,88.8,Active,59,,80.5,85.1,Active,> 20,92.3,Active,> 100,> 100
